Series [1] deals with Human immunodeficiency virus 1. Description: Antiviral activity against HIV1 NL4-3 in human MT4 cells assessed as inhibition of virus-induced cytopathogenicity by MTT assay. The series is classed as functional, organism-based. The conditions noted are these: Human immunodeficiency virus 1, NL4-3, MT4. An outline of the steps:
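MT-4 lymphoid cells infected with wild-type HIV-1 NL4-3 in the presence of a range of compound concentrations. Viable cells were counted by MTT colorimetric read-out at day 5 post-infection. EC50 is the concentration giving 50% protection from virus-induced cytopathic effect. Means ± SD from at least two or three experiments.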

Series [2] can be described thus: Cytotoxicity against human MT4 cells by MTT assay. The series is classed as cell-based. An outline of the steps:
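Mock-infected MT-4 cells were exposed to a range of compound concentrations. Viability was read by MTT at day 5. CC50 is the concentration that kills 50% of uninfected cells. The top concentration was limited by compound precipitation in culture medium. Means ± SD from at least two or three experiments.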
(In general: Tetrazolium dyes change colour on reduction, which living cells bring about.)

Series [3] is described as follows: Selectivity index, ratio of CC50 for human MT4 cells to EC50 for HIV1 NL4-3. The conditions noted are these: read-out: Ratio CC50/EC50. It counts as toxicity, cell-based. Put shortly: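 Computed as CC50/EC50. CC50 comes from MTT viability of mock-infected MT-4 cells and EC50 from MTT protection of NL4-3-infected MT-4 cells, both read at day 5.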
The test system of series [4] is Human immunodeficiency virus 1. Description: Antiviral activity against HIV1 isolates with reverse transcriptase K103N mutation in human MT4 cells assessed as inhibition of virus-induced cytopathogenicity by MTT assay. It counts as functional, organism-based. The conditions noted are these: Human immunodeficiency virus 1, MT4. An outline of the steps: (§1)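 MT-4 lymphoid cells infected with HIV-1 carrying RT K103N, Y181C or Y188L, in the presence of different drug concentrations. Viable cells counted at day 5 postinfection by MTT colorimetric assay. EC50 is the concentration that inhibits 50% of the HIV-induced cytopathic effect.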
On the technique in general: Cytopathic effects are the visible damage that an infection or toxin causes in cultured cells.

Series [5] concerns Human immunodeficiency virus 1. Description: Antiviral activity against HIV1 isolates with reverse transcriptase Y181C mutation in human MT4 cells assessed as inhibition of virus-induced cytopathogenicity by MTT assay. It counts as functional, organism-based. The conditions noted are these: Human immunodeficiency virus 1, MT4. Put shortly:
as §1

Series [6] has as its system Human immunodeficiency virus 1. Description: Resistance index, ratio of EC50 for drug-resistant HIV1 isolate with reverse transcriptase Y181C mutation to EC50 for wild type HIV1 NL4-3. The series is classed as functional. An outline of the steps:
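Fold resistance is the EC50 against the K103N, Y181C or Y188L mutant strain divided by the EC50 against wt NL4-3. Each EC50 is from MT-4 cells infected in the presence of different drug concentrations, with viability read by MTT at day 5 postinfection.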

Series [7] concerns Human immunodeficiency virus 1. As to the kind of experiment: Antiviral activity against HIV1 isolates with reverse transcriptase Y188L mutation in human MT4 cells assessed as inhibition of virus-induced cytopathogenicity by MTT assay. The series is classed as functional, organism-based. The note with it: Human immunodeficiency virus 1, MT4. An outline of the steps:
as §1

Series [8] has as its system Human immunodeficiency virus 1. Description: Resistance index, ratio of ID50 for reverse transcriptase K103N mutant to IC50 for wild-type HIV1 sreverse transcriptase. An outline of the steps:
(§2)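 Recombinant wt and K103N, L100I or Y181I HIV-1 RT (>95% pure), 2-4 nM. RNA-dependent DNA polymerase assay on 0.5 µg poly(rA)/oligo(dT) 10:1 (0.3 µM 3'-OH ends) with 10 µM [3H]-dTTP and 8% final DMSO. Aliquots taken every 2 min. Inhibitor range 0.2-5× ID50, fitted to a noncompetitive model. Fold resistance is mutant ID50 divided by wt ID50.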

Series [9] has as its system Human immunodeficiency virus 1. Description: Resistance index, ratio of ID50 for reverse transcriptase Y181I mutant to IC50 for wild-type HIV1 reverse transcriptase. Put shortly: as §2
The test system of series [10] is Human immunodeficiency virus 1. Description: Resistance index, ratio of ID50 for reverse transcriptase L100I mutant to IC50 for wild-type HIV1 reverse transcriptase. Put shortly: as §2
Series [11] addresses Human immunodeficiency virus type 1 reverse transcriptase (Human immunodeficiency virus 1) (UniProt Q72547).
For series [12], the system named is Human immunodeficiency virus type 1 reverse transcriptase (Human immunodeficiency virus 1), Q72547 [K103N].
Series [13] concerns Human immunodeficiency virus type 1 reverse transcriptase (Human immunodeficiency virus 1), Q72547 [Y181I].
In series [14] the test system is Human immunodeficiency virus type 1 reverse transcriptase (Human immunodeficiency virus 1), Q72547 [L100I].

The term EC50 denotes the concentration giving half of the maximal effect. What is called CC50 is the concentration at which the toxic effect on the cells reaches its halfway point. Consider `COc1ccc(C(=O)CSc2nc(Cc3c(F)cccc3Cl)c(C)c(=O)[nH]2)cc1`, for which the EC50 in series [1] is 0.2 µM; in series [4] it was greater than 12 µM; in series [5], 1.57 µM; in series [7], greater than 12 µM. Also, the 50% cytotoxic concentration (CC50) in [2] was greater than 12 µM. Further, in series [3], the selectivity ratio is greater than 60. In series [6], the “Ratio EC50” value was 8. Further, the results for the Ratio in [8], in [9] and in series [10] were 150, 67 and 1390, respectively. In addition, the ID50 in series [11] stood at 0.018 µM; in [12] it was 2.7 µM; in series [13], 1.2 µM; in series [14], 25 µM.

With `Cc1c(Cc2c(F)cccc2F)nc(SCC(=O)c2ccc(F)cc2)[nH]c1=O`, the half-maximal effective concentration (EC50) in series [1] is 0.025 µM; in series [4] it was greater than 62 µM; in [5], 0.35 µM; in [7], greater than 62 µM. The half-maximal cytotoxic concentration (CC50) in series [2] is greater than 62 µM. Also, the selectivity ratio in [3] was greater than 2480. In addition, the “Ratio EC50” value in series [6] amounted to 14. For the same compound, the figures for the Ratio in series [8], in [9] and in [10] were 29, 4 and 96, respectively. The ID50 in series [11] was 0.41 µM; in series [12] it was 12 µM; in [13] it was 1.71 µM; in [14], 39.2 µM.

Take `O=C(CSc1nc(Cc2c(Cl)cccc2Cl)cc(=O)[nH]1)c1ccc(F)cc1`: the EC50 in series [1] is 0.78 µM; in series [4], greater than 59 µM; in [5], greater than 59 µM; in series [7], greater than 59 µM. Also, the CC50 in series [2] was greater than 59 µM. Further, the selectivity ratio in series [3] is greater than 76. The values for the Ratio in series [8], in [9] and in [10] were 46, 46 and 124, respectively. Further, the ID50 in series [11] is 0.21 µM; in series [12] it was 9.7 µM; in series [13], 9.7 µM; in [14] it was 26.1 µM.

Consider `CCC(C)c1c(Cc2c(F)cccc2Cl)nc(SCC(=O)c2ccc(OC)cc2)[nH]c1=O` (stereo not given), for which the EC50 is 0.006 µM in series [1], greater than 40 µM in [4], greater than 40 µM in series [5] and greater than 40 µM in [7]. The CC50 in series [2] turned out to be 40 µM. Moreover, the selectivity ratio in series [3] is greater than 6670. Further, the values for the Ratio in series [8], in series [9] and in [10] were 84, 1130 and 3910, respectively. Also, the ID50 in series [11] was 0.007 µM; in series [12], 0.59 µM; in series [13] it was 7.9 µM; in series [14], 27.4 µM.

On to `O=C(CSc1nc(Cc2c(F)cccc2Cl)cc(=O)[nH]1)c1ccccc1`, for which the 50% effective concentration (EC50) in [1] was 1.26 µM; in series [4], greater than 13 µM; in series [5] it was greater than 13 µM; in series [7], greater than 13 µM. The compound further yielded a CC50 in series [2] greater than 13 µM. In series [3], the selectivity ratio was greater than 10. Besides, the Ratio in [8] came to 1000; in series [9], 200; in series [10] it was 750. The ID50 in series [11] was 0.002 µM; in [12], 2 µM; in series [13], 0.4 µM; in [14], 1.5 µM.

As to `O=C(CSc1nc(Cc2c(Cl)cccc2Cl)cc(=O)[nH]1)c1ccccc1`, the 50% effective concentration (EC50) is 1.78 µM in series [1], greater than 12 µM in series [4], greater than 12 µM in [5] and greater than 12 µM in [7]. The same compound gave a CC50 in [2] greater than 12 µM. The selectivity ratio in [3] is greater than 7. For the same compound, the Ratio in series [8] was determined as 308; in [9] it was 22; in series [10] it was 917. Moreover, the ID50 in [11] is 0.012 µM; in [12], 3.7 µM; in [13], 0.26 µM; in series [14], 11 µM.

With `Cc1c(Cc2c(Cl)cccc2Cl)nc(SCC(=O)c2ccc(F)cc2)[nH]c1=O`, the EC50 is 0.046 µM in series [1], greater than 57 µM in series [4], greater than 57 µM in series [5] and greater than 57 µM in series [7]. This compound displayed a CC50 in [2] greater than 57 µM. Moreover, in series [3], the selectivity ratio is greater than 1240. Moreover, the Ratio in series [9] came to 4; in series [10], 56. The ID50 in series [11] is 0.19 µM; in [12], greater than 40 µM; in series [13], 0.8 µM; in series [14] it was 10.7 µM.

For the compound `COc1ccc(C(=O)CSc2nc(Cc3c(F)cccc3Cl)cc(=O)[nH]2)cc1`, the EC50 was 1.55 µM in [1], greater than 12 µM in series [4], greater than 12 µM in [5] and greater than 12 µM in [7]. Besides, the CC50 in series [2] is greater than 12 µM. Also, the selectivity ratio in [3] was greater than 8. The Ratio is 243 in series [8] and 36 in [10]. Moreover, the ID50 in series [11] was 0.014 µM; in series [12], 3.4 µM; in series [13], greater than 40 µM; in series [14] it was 0.5 µM.

Take `CCc1c(Cc2c(F)cccc2F)nc(SCC(=O)c2ccc(OC)cc2)[nH]c1=O`: the EC50 was 0.009 µM in series [1], greater than 58 µM in series [4], 0.25 µM in series [5] and greater than 58 µM in series [7]. In [2], the CC50 is greater than 58 µM. Also, the selectivity ratio in series [3] was greater than 6440. Besides, the “Ratio EC50” value in [6] amounted to 28. For the same compound, the Ratio in series [8] is 110; in series [9], 19. Besides, the ID50 in [11] is 0.031 µM; in series [12] it was 3.41 µM; in series [13], 0.58 µM; in series [14], greater than 40 µM.

In the case of `CCC(C)c1c(Cc2c(F)cccc2Cl)nc(SCC(=O)c2ccc(F)cc2)[nH]c1=O` (stereo not given), the EC50 in [1] is 0.017 µM; in series [4] it was greater than 54 µM; in series [5], 0.86 µM; in series [7] it was greater than 54 µM. The same compound showed a CC50 in [2] greater than 54 µM. For the same compound, the selectivity ratio in series [3] was greater than 3180. Further, the “Ratio EC50” value in [6] came to 51. The Ratio in series [10] stood at 1360. The ID50 in [11] was 0.024 µM; in [12], greater than 40 µM; in series [13], greater than 40 µM; in series [14], 32.7 µM.

Regarding `COc1ccc(C(=O)CSc2nc(Cc3c(F)cccc3F)c(C)c(=O)[nH]2)cc1`, the concentration giving a half-maximal response (EC50) in [1] is 0.048 µM; in series [4] it was greater than 60 µM; in series [5], 0.65 µM; in [7] it was greater than 60 µM. This compound also had a cytotoxic concentration (CC50) in [2] greater than 60 µM. Besides, the selectivity ratio in [3] is greater than 1250. In addition, the “Ratio EC50” value in series [6] is 13. The Ratio in series [8] came to 87; in series [9], 4. Further, the ID50 in series [11] was 0.26 µM; in series [12], 22.7 µM; in [13] it was 1.17 µM; in series [14] it was greater than 40 µM.

In the case of `CC(C)c1c(Cc2c(F)cccc2F)nc(SCC(=O)c2ccc(F)cc2)[nH]c1=O`, the concentration for a half-maximal effect (EC50) in series [1] is 0.005 µM; in series [4], greater than 58 µM; in series [5], 0.18 µM; in [7], greater than 58 µM. This compound registered a CC50 in [2] greater than 58 µM. For the same compound, the selectivity ratio in [3] was greater than 11600. The “Ratio EC50” value in series [6] is 36. Moreover, the Ratio is 71 in series [8] and 70 in [10]. Moreover, the ID50 in [11] was 0.082 µM; in series [12], 5.82 µM; in series [13], greater than 40 µM; in series [14], 5.7 µM.

The record behind these values is ChEMBL document CHEMBL1155883, “5-Alkyl-6-benzyl-2-(2-oxo-2-phenylethylsulfanyl)pyrimidin-4(3H)-ones, a series of anti-HIV-1 agents of the dihydro-alkoxy-benzyl-oxopyrimidine family with peculiar structure-activity relationship profile” (J Med Chem, 2008).
